Key:
[1] = Octanol-buffer partition coefficient determined by dividing its equilibrium organic concentration by its aqueous concentration; assay type: physicochemical; conditions: octanol/water
Summary of the method: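 Sample dissolved at 10 µg/mL in Sørensen buffer pH 7.4; equal volumes buffer and 1-octanol shaken 24 h at 25 °C, centrifuged. Each phase quantified by HPLC (UV 254 nm, ODS column, 0.03 M phosphate pH 3.0–CH3CN 7:3). PCoct = organic/aqueous equilibrium concentration.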

[2] = biological target: Histamine H1 receptor (Mus musculus) (UniProt P70174); assay: Ex vivo inhibition of [3H]mepyramine binding to mouse brain membrane H1 receptor after oral administration; assay type: functional, organism-based
Summary of the method: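 Male ICR mice (6 weeks, starved 24 h) dosed orally with compound or vehicle; brain taken 1 h later and homogenized in 40 volumes 50 mM phosphate buffer pH 7.4. Membranes incubated with [3H]mepyramine (final 2 nM), 25 °C, 30 min; filtered, scintillation counted.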

[3] = test system: Mus musculus; assay: Inhibitory effect on histamine-induced increase in vascular permeability in mice upon oral administration; assay type: functional
Summary of the method: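 Male ICR mice (6 weeks, starved 20 h) dosed orally; 1 h later, under light ether, intradermal histamine dihydrochloride 2.5 µg/site plus saline after iv 0.2 mL 1% Evans blue. Killed 30 min later; extravasated dye extracted and assayed. ED50 from log-logit dose–percent inhibition, least squares, with 95% confidence limits.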

[4] = test system: Mus musculus; assay: Tested for Hexobarbital-induced anesthesia in mice by measuring dose which produced 50% increase of the sleeping time upon oral administration; assay type: functional; conditions: read-out: ID50 (the source's name)
Summary of the method: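 Male ICR mice (5 weeks, starved 20–24 h) dosed orally; 1 h later hexobarbital 80 mg/kg ip. Sleeping time = duration of loss of righting reflex; responders show >50% increase over controls. ID50 from number responding at each dose by Litchfield–Wilcoxon, with 95% confidence limits.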

[5] = test system: Rattus norvegicus; assay: Antiallergic activity was evaluated by inhibitory effect on 48/80-induced lethality in rats at a dose 0.1 (mg/kg, po); assay type: functional
Summary of the method: (§1)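 Male Wistar rats, 6 weeks old, fasted 24 h, n = 5. Survival beyond 2 h scored all-or-none; percent inhibition of lethality recorded at each oral dose.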

[6] = test system: Rattus norvegicus; assay: Antiallergic activity was evaluated by inhibitory effect on 48/80-induced lethality in rats at a dose 1 (mg/kg, po); assay type: functional; summary of the method: as §1
[7] = Selectivity as the ratio of ID50 value to that of ED50 value in mice.; assay type: functional
Summary of the method: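 Ratio B/A: B = oral ID50 for ex vivo [3H]mepyramine binding in mouse brain membranes (1 h post-dose); A = oral ED50 against histamine-induced skin vascular permeability in mice.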

[8] = test system: Rattus norvegicus; assay: Antiallergic activity was evaluated by inhibitory effect on compound 48/80-induced lethality in rats at a dose 0.01 (mg/kg, po); assay type: functional; summary of the method: as §1
[9] = test system: Rattus norvegicus; assay: Antiallergic activity was evaluated by inhibitory effect on compound 48/80-induced lethality in rats at a dose 10 (mg/kg, po); assay type: functional; summary of the method: as §1
[10] = test system: Cavia porcellus; assay: Histamine induced in lethality in guinea pigs at 8 hr after oral dose of 0.3 mg/kg; assay type: functional
Summary of the method: (§2)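 Male Hartley guinea pigs, 6 weeks old, fasted 24 h, n = 10, dosed orally. Eight hours later histamine dihydrochloride given iv at a lethal dose of 1 mg/kg. Survival beyond 30 min scored all-or-none; percent inhibition of lethality reported.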

[11] = test system: Cavia porcellus; assay: Histamine induced in lethality in guinea pigs at 8 hr after oral dose of 0.02 mg/kg; assay type: functional; summary of the method: as §2
[12] = species: Cavia porcellus; assay: animal or person; conditions: po, 8 h, read-out: Inhibition

Sequence of Histamine H1 receptor (Mus musculus) (P70174 whole entry): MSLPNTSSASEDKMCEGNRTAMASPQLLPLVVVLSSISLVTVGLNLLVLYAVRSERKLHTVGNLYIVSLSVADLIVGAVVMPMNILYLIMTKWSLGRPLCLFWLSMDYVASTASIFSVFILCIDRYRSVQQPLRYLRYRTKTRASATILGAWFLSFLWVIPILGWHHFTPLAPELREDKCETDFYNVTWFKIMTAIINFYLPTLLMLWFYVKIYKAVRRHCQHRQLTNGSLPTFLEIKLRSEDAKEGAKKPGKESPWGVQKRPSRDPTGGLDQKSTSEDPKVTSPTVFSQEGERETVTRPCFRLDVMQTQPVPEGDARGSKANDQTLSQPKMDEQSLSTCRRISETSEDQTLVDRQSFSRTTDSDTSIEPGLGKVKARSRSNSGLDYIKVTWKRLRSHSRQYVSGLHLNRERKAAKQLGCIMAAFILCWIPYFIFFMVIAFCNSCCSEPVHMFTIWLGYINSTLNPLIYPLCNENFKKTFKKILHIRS

Structure (SMILES) | ID50 [2] [mg/kg] | ED50 [3] [mg/kg] | Inhibition [5] [%] | Inhibition [6] [%] | Selectivity [7] | Inhibition [8] [%] | Inhibition [9] [%] | further results
O=C(O)CCN1CCC(=C2c3ccccc3OCc3cccnc32)CC1 | 19 | 0.012 | 0 | 100 | 1600 |  |  | PCoct [1]: 0.52; ED50 [4]: > 100 mg/kg
O=C(O)CCN1CCC(=C2c3ccc(Br)cc3OCc3cccnc32)CC1 |  |  | 40 | 60 |  | 0 | 100 | 
COc1ccc2c(c1)OCc1ncccc1C2=C1CCN(CCC(=O)O)CC1 |  |  | 40 | 100 |  | 0 |  | 
O=C(O)CCN1CCC(=C2c3cc(C(=O)O)ccc3OCc3cccnc32)CC1 |  |  |  | 0 |  |  | 20 | 
O=C(O)CCN1CCC(=C2c3cc(F)ccc3OCc3ncccc32)CC1 |  |  | 60 | 100 |  | 0 |  | 
CN1CCC(=C2c3ccccc3COc3ccccc32)CC1 | 0.77 | 0.035 | 0 | 60 | 22 |  | 100 | ED50 [4]: 0.73 mg/kg
CCOC(=O)N1CCC(=C2c3ccc(Cl)cc3CCc3cccnc32)CC1 [LORATADINE] |  | 0.21 |  |  |  |  |  | inhibition in vivo at 0.3 mg/kg [10]: 80%
O=C(O)CCN1CCC(=C2c3cccc([N+](=O)[O-])c3OCc3cccnc32)CC1 |  |  |  | 0 |  |  | 60 | 
O=C(O)CCN1CCC(=C2c3ccc(F)cc3OCc3cccnc32)CC1 | 14 | 0.025 | 40 | 100 | 560 | 0 |  | ED50 [9]: 0.29 mg/kg; inhibition in vivo at 0.3 mg/kg [10]: 90%
CN1CCC(=C2c3ccccc3CC(=O)c3sccc32)CC1 [KETOTIFEN] | 0.65 | 0.23 |  |  | 2.8 |  |  | inhibition in vivo at 0.02 mg/kg [11]: 10%
O=C(O)CCN1CCC(=C2c3ccc(F)cc3OCc3ncccc32)CC1 | 2.5 | 0.0037 | 100 |  | 680 | 40 |  | ED50 [9]: 0.034 mg/kg; inhibition in vivo at 0.3 mg/kg [10]: 60%
COc1ccc2c(c1)OCc1cccnc1C2=C1CCN(CCC(=O)O)CC1 |  |  | 0 | 20 |  |  | 100 | 
CN1CCC(=C2c3ccccc3OCc3ncccc32)CC1 | 0.49 | 0.025 | 0 | 100 | 20 |  |  | PCoct [1]: 54.3; ED50 [4]: 9.9 mg/kg
O=C(O)CCN1CCC(=C2c3ccc(Cl)cc3OCc3ncccc32)CC1 |  |  | 80 | 100 |  | 40 |  | 
Cc1ccc(/C(=C\CN2CCCC2)c2cccc(/C=C/C(=O)O)n2)cc1 [ACRIVASTINE] | > 300 | 0.63 |  |  | >480 |  |  | ED50 [9]: 3.3 mg/kg; inhibition in vivo at 0.16 mg/kg [12]: 0%
COc1ccc2c(c1)C(=C1CCN(CCC(=O)O)CC1)c1ncccc1CO2 |  |  | 20 | 60 |  | 0 | 80 | 

Structure (SMILES) | ID50 [2] [mg/kg] | ED50 [3] [mg/kg] | Inhibition [5] [%] | Inhibition [6] [%] | Selectivity [7] | Inhibition [8] [%] | Inhibition [9] [%] | further results
CN1CCC(=C2c3ccccc3OCc3cccnc32)CC1 | 0.2 | 0.011 | 0 | 100 | 18 |  |  | PCoct [1]: 28.4; ED50 [4]: > 100 mg/kg
CC(CC(=O)O)N1CCC(=C2c3ccc(F)cc3OCc3cccnc32)CC1 (configuration not stated) |  |  |  | 0 |  |  | 100 | 
O=C(O)CCN1CCC(=C2c3cc([N+](=O)[O-])ccc3OCc3cccnc32)CC1 |  |  | 0 | 20 |  |  | 80 | 
CC(=O)c1ccc2c(c1)C(=C1CCN(CCC(=O)O)CC1)c1ncccc1CO2 |  |  | 0 | 20 |  |  | 100 | 
O=C(O)CCN1CCC(=C2c3ccccc3OCc3ncccc32)CC1 | 3.4 | 0.01 | 40 | 100 | 340 | 0 |  | PCoct [1]: 0.56; ED50 [4]: > 100 mg/kg
O=C(O)CCN1CCC(=C2c3cccc(F)c3OCc3cccnc32)CC1 |  |  | 20 | 100 |  | 0 |  | 
CC(CN1CCC(=C2c3ccc(F)cc3OCc3ncccc32)CC1)C(=O)O (configuration not stated) |  |  | 100 |  |  | 20 |  | 
O=C(O)CCN1CCC(=C2c3cc(F)ccc3OCc3cccnc32)CC1 |  |  | 0 | 20 |  |  | 100 | 
Cc1ccc2c(c1)OCc1ncccc1C2=C1CCN(CCC(=O)O)CC1 |  |  | 20 | 60 |  | 0 | 100 | 
O=C(O)CCN1CCC(=C2c3ccccc3COc3ccccc32)CC1 | 0.062 | 0.0038 | 60 | 100 | 16 | 20 |  | PCoct [1]: 9.66; ED50 [4]: 16 mg/kg
O=C(O)CCN1CCC(=C2c3cc(Cl)ccc3OCc3cccnc32)CC1 |  |  | 0 | 100 |  |  |  | 
CC(CN1CCC(=C2c3ccc(F)cc3OCc3cccnc32)CC1)C(=O)O (configuration not stated) | 2.3 | 0.011 | 60 | 100 | 210 | 20 |  | 
O=C(O)CCN1CCC(=C2c3ccc(Cl)cc3OCc3cccnc32)CC1 |  |  | 0 | 80 |  |  | 100 | 
Cc1ccc2c(c1)OCc1cccnc1C2=C1CCN(CCC(=O)O)CC1 |  |  | 20 | 40 |  | 0 | 100 | 
O=C(O)CCN1CCC(=C2c3cccc(Cl)c3OCc3cccnc32)CC1 |  |  | 0 | 60 |  |  | 100 | 
